Experiments:
[1] = target: T1, Gonadotropin-releasing hormone receptor (Homo sapiens, UniProt P30968); assay: In vitro functional antagonism via inhibition of GnRH-stimulated phosphatidylinositol (PI) hydrolysis in cloned Chinese hamster ovary (CHO) cells stably expressing the human GnRH receptor.; format: cell-based
T1 sequence (P30968 whole entry): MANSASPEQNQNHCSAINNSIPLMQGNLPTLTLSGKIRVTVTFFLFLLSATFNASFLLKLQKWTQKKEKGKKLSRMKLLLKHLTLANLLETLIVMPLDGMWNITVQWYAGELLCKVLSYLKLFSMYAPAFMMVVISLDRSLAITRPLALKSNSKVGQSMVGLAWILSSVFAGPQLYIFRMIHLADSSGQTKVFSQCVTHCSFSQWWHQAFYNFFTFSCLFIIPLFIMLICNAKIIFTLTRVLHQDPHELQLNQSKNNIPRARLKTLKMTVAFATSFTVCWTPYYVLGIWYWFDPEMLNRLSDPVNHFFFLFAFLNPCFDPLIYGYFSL
How it was run: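 Functional antagonism read as inhibition of GnRH-stimulated phosphatidylinositol hydrolysis in cloned CHO cells stably expressing human GnRH receptor; IC50 reported in nM.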

[2] = target: T1, Gonadotropin-releasing hormone receptor; assay: Binding inhibition towards human pituitary gonadotropin-releasing hormone receptor using [125I]buserelin.
How it was run: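 Competition binding against the agonist radioligand [125I]buserelin at human pituitary GnRH receptor, run in the presence of 0.1% BSA; IC50 reported in nM.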

[3] = Oral bioavailability in rat; format: ADME, organism-based; details: in vivo
[4] = Oral bioavailability in dog; format: ADME, organism-based, Canis lupus familiaris; details: in vivo
[5] = Oral bioavailability in Rhesus monkey; format: ADME, organism-based, Macaca mulatta; details: in vivo

SMILES	IC50 [1]	IC50 [2]	bioavailability [3]	bioavailability [4]	bioavailability [5]
Cc1cc(C)cc(-c2[nH]c3ccc(C(C)(C)C(=O)N4CC5CCC4CC5)cc3c2[C@H](C)CNCCc2ccc(=O)n(C)c2)c1	1.4 nM	0.2 nM			
Cc1cc(C)cc(-c2[nH]c3ccc(C(C)(C)C(=O)N4CCC5(CC4)OCCO5)cc3c2[C@H](C)CNCCCCc2ccncc2)c1	66 nM	0.6 nM			
Cc1cc(C)cc(-c2[nH]c3ccc(C(C)(C)C(=O)N4CC5CCC4CC5)cc3c2[C@H](C)CNCCCCc2ccncc2)c1	2.8 nM	1 nM	14%	7%	
Cc1cc(C)cc(-c2[nH]c3ccc(C(C)(C)C(=O)N4CCN(C(=O)OC(C)(C)C)CC4)cc3c2[C@H](C)CNCCCCc2ccncc2)c1	220 nM	6.1 nM			
COCn1cc(CCNC[C@@H](C)c2c(-c3cc(C)cc(C)c3)[nH]c3ccc(C(C)(C)C(=O)N4CC5CCC4CC5)cc23)ccc1=O	3.9 nM	0.4 nM			
CCS(=O)(=O)N1CCN(C(=O)C(C)(C)c2ccc3[nH]c(-c4cc(C)cc(C)c4)c([C@H](C)CNCCCCc4ccncc4)c3c2)CC1	124 nM	4.4 nM			
Cc1cc(C)cc(-c2[nH]c3ccc(C(C)(C)C(=O)N4C5CCCCC5C5CCCCC54)cc3c2[C@H](C)CNCCCCc2ccncc2)c1 (some centres undefined)	31 nM	21 nM			
Cc1cc(C)cc(-c2[nH]c3ccc(C(C)(C)C(=O)N4CC5CCC4CC5)cc3c2[C@H](C)CNCCc2cccn(C)c2=O)c1	82 nM	5.3 nM			
Cc1cc(C)cc(-c2[nH]c3ccc(C(C)(C)C(=O)N4CCC(C)(C)CC4)cc3c2[C@H](C)CNCCCCc2ccncc2)c1	39 nM	1.3 nM			
Cc1cc(C)cc(-c2[nH]c3ccc(C(C)(C)C(=O)N4CC5CCC4CC5)cc3c2[C@H](C)CNCCc2ccncc2)c1	7.2 nM	0.6 nM	8%	25%	21%
COc1ccc(CCNC[C@@H](C)c2c(-c3cc(C)cc(C)c3)[nH]c3ccc(C(C)(C)C(=O)N4CC5CCC4CC5)cc23)cn1	11 nM	1 nM			
Cc1cc(C)cc(-c2[nH]c3ccc(C(C)(C)C(=O)N4C[C@H]5CC[C@@H]4C5)cc3c2[C@H](C)CNCCCCc2ccncc2)c1	4 nM	1 nM			
Cc1cc(C)cc(-c2[nH]c3ccc(C(C)(C)C(=O)N4C[C@@H]5CC[C@H]4C5)cc3c2[C@H](C)CNCCCCc2ccncc2)c1	8.7 nM	0.4 nM			
Cc1cc(C)cc(-c2[nH]c3ccc(C(C)(C)C(=O)N4CC5CCC(CC5)C4)cc3c2[C@H](C)CNCCCCc2ccncc2)c1	13 nM	2.1 nM			
Cc1cc(C)cc(-c2[nH]c3ccc(C(C)(C)C(=O)N(CC(C)C)CC(C)C)cc3c2[C@H](C)CNCCCCc2ccncc2)c1	14 nM	5.6 nM			
Cc1cc(C)cc(-c2[nH]c3ccc(C(C)(C)C(=O)N4C[C@H]5CC[C@@H]4C5)cc3c2[C@H](C)CNCCc2ccncc2)c1	1.9 nM	1.2 nM		8.5%	
Cc1cc(C)cc(-c2[nH]c3ccc(C(C)(C)C(=O)N4C5CCC4CC5)cc3c2[C@H](C)CNCCCCc2ccncc2)c1	5.7 nM	0.7 nM			
Cc1cc(C)cc(-c2[nH]c3ccc(C(C)(C)C(=O)N4CCC5(CCCC5)CC4)cc3c2[C@H](C)CNCCCCc2ccncc2)c1	93 nM	2.7 nM			
Cc1cc(C)cc(-c2[nH]c3ccc(C(C)(C)C(=O)N4CC5CCC4CC5)cc3c2[C@H](C)CNCCc2cccnc2)c1	2.6 nM	0.6 nM		12%	
Cc1cc(C)cc(-c2[nH]c3ccc(C(C)(C)C(=O)N4C5CCC4CC5)cc3c2CCNCCCCc2ccncc2)c1		1.4 nM			
Cc1cc(C)cc(-c2[nH]c3ccc(C(C)(C)C(=O)N4C[C@H]5CCCC[C@H]5C4)cc3c2[C@H](C)CNCCCCc2ccncc2)c1	66 nM	1.4 nM			
Cc1cc(C)cc(-c2[nH]c3ccc(C(C)(C)C(=O)N4CC5CCC4CC5)cc3c2[C@H](C)CNCCC2CCC(=O)N(C)C2)c1 (some centres undefined)	8.2 nM	0.4 nM			
Cc1cc(C)cc(-c2[nH]c3ccc(C(C)(C)C(=O)N4C5CCCC4CC5)cc3c2[C@H](C)CNCCCCc2ccncc2)c1	8.8 nM	0.8 nM			
Cc1cc(C)cc(-c2[nH]c3ccc(C(C)(C)C(=O)N4CC5CCC4CC5)cc3c2[C@H](C)CNCCc2cc(C)c(=O)n(C)c2)c1	4 nM	0.6 nM		35%	4%
Cc1cc(C)cc(-c2[nH]c3ccc(C(C)(C)C(=O)N4CC5CCC4CC5)cc3c2[C@H](C)CNCCc2ccc(O)nc2)c1	1 nM	0.3 nM			
Cc1cc(C)cc(-c2[nH]c3ccc(C(C)(C)C(=O)N4CC5(C)CC4CC(C)(C)C5)cc3c2[C@H](C)CNCCCCc2ccncc2)c1 (some centres undefined)	6.4 nM	4.8 nM			
Cc1cc(C)cc(-c2[nH]c3ccc(C(C)(C)C(=O)N4CC5CCCC4C5)cc3c2[C@H](C)CNCCCCc2ccncc2)c1 (some centres undefined)	6.8 nM	4.8 nM			
Cc1cc(C)cc(-c2[nH]c3ccc(C(C)(C)C(=O)N4CC(C)(C)C4)cc3c2[C@H](C)CNCCCCc2ccncc2)c1	21 nM	0.7 nM			
Cc1cc(C)cc(-c2[nH]c3ccc(C(C)(C)C(=O)N4C5CCC4CC5)cc3c2[C@H](C)CNCCc2ccncc2)c1	7 nM	0.8 nM	23%	14%	6.4%
